Test results reported in ChEMBL document CHEMBL2440032, “Synthesis of sterically encumbered 11β-aminoprogesterone derivatives and evaluation as 11β-hydroxysteroid dehydrogenase inhibitors and mineralocorticoid receptor antagonists” (Bioorg Med Chem, 2013).
Activity calls are given as the source filed them. No cut-off for these calls is given here.

Key:
[1] = target: T1, 11-beta-hydroxysteroid dehydrogenase type 2 (Homo sapiens, UniProt P80365); assay: Inhibition of human recombinant 11beta-HSD2 expressed in HEK293 cells assessed as inhibition of [1,2,6,7-3H]-cortisol to [3H]cortisone preincubated for 10 mins before substrate addition by scintillation counting; format: cell-based
T1 sequence (P80365 whole entry): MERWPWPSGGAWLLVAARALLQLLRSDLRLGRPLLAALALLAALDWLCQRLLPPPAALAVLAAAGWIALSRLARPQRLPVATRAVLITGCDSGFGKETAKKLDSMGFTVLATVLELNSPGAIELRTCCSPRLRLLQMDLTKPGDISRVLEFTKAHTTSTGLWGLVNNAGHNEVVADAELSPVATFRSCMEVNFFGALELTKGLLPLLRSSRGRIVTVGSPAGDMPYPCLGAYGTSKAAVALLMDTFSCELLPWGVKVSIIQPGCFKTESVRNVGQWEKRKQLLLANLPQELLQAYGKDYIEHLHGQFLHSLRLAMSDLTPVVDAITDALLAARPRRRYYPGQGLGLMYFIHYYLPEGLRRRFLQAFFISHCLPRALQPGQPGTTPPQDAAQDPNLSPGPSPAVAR

[2] = target: T2, 11-beta-hydroxysteroid dehydrogenase 1 (Homo sapiens, UniProt P28845); assay: Inhibition of human recombinant 11beta-HSD1 expressed in HEK293 cells assessed as inhibition of [1,2,-3H]-cortisone to [3H]cortisol preincubated at 10 uM for 10 mins before substrate addition by scintillation counting; format: cell-based
How it was run: (§1)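 Lysates of HEK-293 cells expressing human 11βHSD1, in buffer with 1 mM MgCl2, 250 mM sucrose and 20 mM Tris–HCl pH 7.4, sonicated and used at once. Incubated 10 min at 37 °C with 200 nM [1,2-3H]cortisone and 500 µM NADPH. Stopped with excess unlabeled cortisone/cortisol in methanol, then TLC separation and scintillation counting for substrate conversion. Three independent experiments.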
Target sequence in this assay (P28845 whole entry, looked up): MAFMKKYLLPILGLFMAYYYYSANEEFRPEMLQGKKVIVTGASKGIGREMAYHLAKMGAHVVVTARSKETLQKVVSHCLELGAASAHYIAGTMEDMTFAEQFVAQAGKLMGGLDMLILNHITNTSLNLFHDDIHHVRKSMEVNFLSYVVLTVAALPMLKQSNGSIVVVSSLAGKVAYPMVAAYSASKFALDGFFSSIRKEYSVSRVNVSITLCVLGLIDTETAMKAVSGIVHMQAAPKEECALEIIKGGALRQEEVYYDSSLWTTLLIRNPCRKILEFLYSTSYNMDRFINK

[3] = target: T3, Mineralocorticoid receptor (Homo sapiens) (UniProt P08235); assay: (§2) Transactivation of human recombinant mineralocorticoid receptor expressed in HEK-293 cells after 24 hrs […]; format: cell-based; conditions: HEK293
T3 sequence (whole entry): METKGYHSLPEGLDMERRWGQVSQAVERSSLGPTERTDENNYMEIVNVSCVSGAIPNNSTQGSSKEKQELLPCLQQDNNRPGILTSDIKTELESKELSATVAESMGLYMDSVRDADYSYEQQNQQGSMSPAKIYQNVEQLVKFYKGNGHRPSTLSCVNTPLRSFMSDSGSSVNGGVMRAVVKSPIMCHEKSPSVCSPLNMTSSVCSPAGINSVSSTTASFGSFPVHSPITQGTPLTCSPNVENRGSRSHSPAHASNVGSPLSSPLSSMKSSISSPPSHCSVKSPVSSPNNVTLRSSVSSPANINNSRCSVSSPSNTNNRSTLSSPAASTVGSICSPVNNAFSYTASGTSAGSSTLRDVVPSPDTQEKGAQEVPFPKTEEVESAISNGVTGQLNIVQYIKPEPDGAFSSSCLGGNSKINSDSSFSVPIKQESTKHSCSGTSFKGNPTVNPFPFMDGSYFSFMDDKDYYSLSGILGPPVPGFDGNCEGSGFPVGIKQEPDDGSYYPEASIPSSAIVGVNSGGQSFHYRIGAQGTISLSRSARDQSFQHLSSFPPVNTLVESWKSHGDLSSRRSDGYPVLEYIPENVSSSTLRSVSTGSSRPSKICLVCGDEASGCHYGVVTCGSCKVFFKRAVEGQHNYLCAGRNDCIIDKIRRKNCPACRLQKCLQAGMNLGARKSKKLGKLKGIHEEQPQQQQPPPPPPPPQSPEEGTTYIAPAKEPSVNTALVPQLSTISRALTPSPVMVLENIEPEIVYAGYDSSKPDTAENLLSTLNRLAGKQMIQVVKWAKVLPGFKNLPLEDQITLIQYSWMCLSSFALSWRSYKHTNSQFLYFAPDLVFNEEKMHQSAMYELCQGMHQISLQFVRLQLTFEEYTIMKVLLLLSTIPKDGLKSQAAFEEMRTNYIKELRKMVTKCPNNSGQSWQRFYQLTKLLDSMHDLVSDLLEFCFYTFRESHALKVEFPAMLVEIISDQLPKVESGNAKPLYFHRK
How it was run: (§3)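 HEK-293 cells, 150,000 per well, plated for 24 h, then calcium-phosphate transfected with pMMTV-lacZ β-galactosidase reporter, pCMV-LUC luciferase control and human MR plasmid. Cells were washed with charcoal-treated DMEM containing 10% FBS, then exposed to a range of compound concentrations with or without 10 nM aldosterone. Readout was β-galactosidase normalized to luciferase, relative to vehicle. Three independent experiments.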

[4] = target: T4, Mineralocorticoid receptor (Homo sapiens, UniProt P08235); assay: (§4) Antagonist activity at human recombinant mineralocorticoid receptor expressed in HEK-293 cells after 24 hrs assessed as inhibition of aldosterone-induced receptor activity by […]; format: cell-based, HEK293; how it was run: as §3
T4 sequence (P08235 whole entry): T3 sequence (whole entry)

[5] = target: T2, 11-beta-hydroxysteroid dehydrogenase 1; assay: Inhibition of human recombinant 11beta-HSD1 expressed in HEK293 cells assessed as inhibition of [1,2,-3H]-cortisone to [3H]cortisol preincubated for 10 mins before substrate addition by scintillation counting; format: cell-based; how it was run: as §1
Target sequence in this assay (P28845 whole entry): as the sequence (P28845 whole entry, looked up) above

[6] = target: T4, Mineralocorticoid receptor; assay: as §2; format: cell-based, HEK293; how it was run: as §3
[7] = target: T3, Mineralocorticoid receptor (Homo sapiens); assay: as §4; format: cell-based; conditions: HEK293; how it was run: as §3
[8] = target: T4, Mineralocorticoid receptor; assay: Transactivation of wild-type human recombinant mineralocorticoid receptor expressed in COS7 cells after 24 hrs by luciferase reporter gene assay; format: cell-based, COS-7

Row | SMILES | IC50 [1] [nM] | inhibition [2] [%] | other results
1 | CC(=O)[C@H]1CC[C@H]2[C@@H]3CCC4=CC(=O)CC[C@]4(C)[C@H]3[C@@H](NC[C@@H](CO)NC(=O)OC(C)(C)C)C[C@]12C | 4210 | < 70 | 
2 | CC(=O)[C@H]1CC[C@H]2[C@@H]3CCC4=CC(=O)CC[C@]4(C)[C@H]3[C@@H](NCC(=O)OC(C)(C)C)C[C@]12C | 2410 |  | 
3 | CC(=O)[C@H]1CC[C@H]2[C@@H]3CCC4=CC(=O)CC[C@]4(C)[C@H]3[C@@H](NS(=O)(=O)c3ccccc3[N+](=O)[O-])C[C@]12C |  |  | Activity [3]: inactive; IC50 [4]: 10900 nM
4 | CC(=O)[C@H]1CC[C@H]2[C@@H]3CCC4=CC(=O)CC[C@]4(C)[C@H]3[C@@H](NC[C@H](N)C(=O)O)C[C@]12C | 6760 | < 70 | 
5 | CC(=O)[C@H]1CC[C@H]2[C@@H]3CCC4=CC(=O)CC[C@]4(C)[C@H]3[C@@H](N=[N+]=[N-])C[C@]12C [11BETA-AZIDOPROGESTERONE] |  |  | Activity [3]: inactive; IC50 [4]: 3500 nM
6 | CC(=O)[C@H]1CC[C@H]2[C@@H]3CCC4=CC(=O)CC[C@]4(C)[C@H]3[C@H](O)C[C@]12C |  | > 70 | IC50 [5]: 630 nM
7 | CCOC(=O)/C(CN[C@H]1C[C@]2(C)[C@@H](C(C)=O)CC[C@H]2[C@@H]2CCC3=CC(=O)CC[C@]3(C)[C@H]21)=N\O | 1050 | > 70 | IC50 [5]: 640 nM
8 | CC(=O)[C@H]1CC[C@H]2[C@@H]3CCC4=CC(=O)CC[C@]4(C)[C@H]3[C@@H](O)C[C@]12C [11BETA-HYDROXYPROGESTERONE] |  | > 70 | EC50 [6]: 14000 nM; IC50 [5]: 1160 nM; inhibition [7]: inactive; EC50 [8]: 50 nM
9 | CC(=O)[C@H]1CC[C@H]2[C@@H]3CCC4=CC(=O)CC[C@]4(C)[C@H]3[C@@H](NC[C@H]3COC(C)(C)N3C(=O)OC(C)(C)C)C[C@]12C | 5850 | < 70 | 
10 | CC(=O)[C@H]1CC[C@H]2[C@@H]3CCC4=CC(=O)CC[C@]4(C)[C@H]3[C@@H](NC[C@@H](N)C(=O)O)C[C@]12C |  |  | EC50 [6]: 4100 nM; inhibition [7]: inactive

Second part, led by results:

Row | IC50 [1] [nM] | inhibition [2] [%] | SMILES | other results
11 | 2200 |  | CC(=O)[C@H]1CC[C@H]2[C@@H]3CCC4=CC(=O)CC[C@]4(C)[C@H]3[C@@H](N)C[C@]12C [11BETA-AMINOPROGESTERONE] | 
12 | 2690 |  | CC(=O)[C@H]1CC[C@H]2[C@@H]3CCC4=CC(=O)CC[C@]4(C)[C@H]3[C@@H](NCC(=O)O)C[C@]12C | 
